# Results as given in ChEMBL document CHEMBL4622964, “Designing Dihydrofolate Reductase Inhibitors as X-ray Radiosensitizers to Reverse Radioresistance of Cervical Cancer” (ACS Med Chem Lett, 2020).
# Activity calls are given as the source filed them. The rule behind the calls is not given here.
# Columns and labels:
# HeLa [1] = assay: Induction of cell cycle arrest in human HeLa cells assessed as accumulation at SubG1 phase at 1 uM after 48 hrs in presence of 4 Gy X-ray radiation by propidium iodide staining based flow cytometric analysis (reference value: […]); type: functional
# [2] = Toxicity in BALB/c mouse xenografted with human HeLa cells assessed as kidney damage by measuring effect on BUN level at 4 mg/kg, iv administered every 3 days for 21 days; type: organism-based; settings: in vivo
# How it was run: (§1)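 HeLa xenograft nude mice dosed at 4 mg/kg iv every 3 days over 21 days, alone or with X-rays; blood collected 24 h after last injection for serum biochemistry: ALT, AST (liver), BUN and uric acid (kidney).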
# HeLa [3] = assay: Induction of mitochondrial dysfunction in human HeLa cells assessed as increase in mitochondrial fission at 1 uM after 24 hrs in presence of 4 Gy X-ray irradiation by DAPI staining based fluorescence microscopic analysis; type: functional, cell-based
# How it was run: (§2)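 HeLa cells treated with 1 μM compound, without or with 4 Gy X-rays; mitochondrial morphology imaged by fluorescence microscopy after MitoTracker and DAPI co-staining.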
# Dihydrofolate reductase = target: T1, Dihydrofolate reductase (Homo sapiens, UniProt P00374); assay: Inhibition of recombinant human DHFR using dihydrofolate as substrate in presence of NADPH
# T1 sequence (P00374 whole entry): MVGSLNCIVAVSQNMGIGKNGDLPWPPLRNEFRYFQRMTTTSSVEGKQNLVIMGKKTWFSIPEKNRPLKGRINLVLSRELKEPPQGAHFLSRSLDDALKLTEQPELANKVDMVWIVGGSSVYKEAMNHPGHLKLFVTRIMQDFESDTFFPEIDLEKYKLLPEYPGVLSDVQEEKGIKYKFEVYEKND
# [4] = Toxicity in BALB/c mouse xenografted with human HeLa cells assessed as spleen damage at 4 mg/kg, iv administered for every 3 days for 21 days and measured after 24 hrs post last dose in presence of 4 Gy X-ray irradiation by H and E staining based light microscopic analysis; type: organism-based; settings: in vivo
# How it was run: (§3)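 HeLa-tumor-bearing nude mice dosed at 4 mg/kg iv every 3 days for 21 days, alone or with X-rays; euthanized 24 h after last injection; heart, liver, lungs, kidneys and spleen sectioned and stained with H&E.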
# [5] = Toxicity in BALB/c mouse xenografted with human HeLa cells assessed as heart damage at 4 mg/kg, iv administered for every 3 days for 21 days and measured after 24 hrs post last dose by H and E staining based light microscopic analysis; type: organism-based; settings: in vivo; how it was run: as §3
# [6] = Ratio of IC50 for cytotoxicity against human Ect1 cells assessed as reduction in cell viability by MTT assay to cytotoxicity against human Ect1 cells assessed as reduction in cell viability in presence of 4 Gy irradiation by MTT assay; type: cell-based; settings: read-out: Ratio IC50
# How it was run: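 MTT viability assay on Ect1/E6E7 normal ectocervical cells and HeLa cells, with 0 or 4 Gy X-rays. SER = IC50(0 Gy)/IC50(4 Gy) in the same line; safe index SI4 = IC50 Ect1/E6E7 + 4 Gy divided by IC50 HeLa + 4 Gy.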
# [7] = Drug localization in cytoplasm of human HeLa cells at 20 uM after 8 hrs by LysoTracker/DAPI staining based fluorescence microscopic analysis; type: ADME, subcellular
# How it was run: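 HeLa cells pretreated with 20 μM compound; LysoTracker added 2 h and DAPI 30 min before each time point; compound green fluorescence (emission about 510 nm) overlaid with lysosome (red) and nucleus under fluorescence microscope.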
# HeLa [8] = assay: Induction of apoptosis in human HeLa cells assessed as caspase-3 activation at 1 uM using Ac-DEVD-AMC as substrate after 12 hrs in presence of 4 Gy X-ray radiation by fluorescence based assay relative to control; type: functional
# How it was run: (§4)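 Caspase-3 and caspase-8 activities were measured in HeLa cells after 12 h at 1 μM, without or with 4 Gy X-rays. Mean ± SD of three independent experiments.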
# HeLa [9] = assay: Antiproliferative activity against human HeLa cells assessed as reduction in cell viability incubated for 12 hrs by MTT assay; type: functional, cell-based
# How it was run: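 MTT viability assay in HeLa cancer cells, with the test agent alone (0 Gy) or combined with 4 Gy X-rays. IC50 values are in μM. Sensitivity enhancement ratio = IC50(0 Gy)/IC50(4 Gy).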
# HeLa [10] = assay: Inhibition of cell migration in human HeLa cells assessed as reduction in migration velocity at 1 uM after 24 hrs by phase contrast microscopic analysis; type: functional, cell-based
# How it was run: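 Wound-healing scratch assay on HeLa monolayers, compound with or without 4 Gy X-rays; wound closure recorded by phase-contrast microscopy at set times; migrated cells counted manually; mean ± SD of three independent experiments.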
# [11] = target: T2, Dihydrofolate reductase (Homo sapiens) (UniProt P00374); assay: Inhibition of DHFR in human HeLa cells at 10 uM relative to control; type: cell-based
# T2 sequence (whole entry): T1 sequence (P00374 whole entry)
# How it was run: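 HeLa cells treated with compound; DHFR activity assayed in cell lysates, inhibition expressed relative to untreated control.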
# HeLa [12] = assay: Antimigratory activity in human HeLa cells assessed as inhibition of cell migration at 1 uM after 24 hrs in presence of 4 Gy irradiation by wound healing assay (reference value: 35%); type: functional; settings: light or radiation study, read-out: INH
# How it was run: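 Wound-healing scratch assay in HeLa cells. Cells were treated without or with 4 Gy X-rays, and wound closure was imaged by phase-contrast microscopy at the indicated times. Migrated cells were counted manually. Mean ± SD of three independent experiments.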
# [13] = Toxicity in BALB/c mouse xenografted with human HeLa cells assessed as liver damage by measuring effect on AST level at 4 mg/kg, iv administered every 3 days for 21 days in presence of 4 Gy X-ray irradiation; type: organism-based; settings: in vivo; how it was run: as §1
# HeLa [14] = assay: Induction of reactive oxygen species generation in human HeLa cells incubated with DHE for 30 mins and measured up to 30 mins by fluorescence microscopic analysis; type: functional, cell-based
# How it was run: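 HeLa cells pretreated with compound, with or without 4 Gy X-rays, then incubated with dihydroethidium for 30 min; red superoxide-derived fluorescence imaged by fluorescence microscopy, with observation continued over a further 30 min.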
# [15] = Toxicity in BALB/c mouse xenografted with human HeLa cells assessed as body weight loss at 4 mg/kg, iv administered for every 3 days and measured after 21 days in presence of 4 Gy X-ray irradiation; type: organism-based; settings: in vivo, 504 h
# How it was run: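 HeLa-tumor-bearing nude mice given compound at 4 mg/kg by tail-vein injection every 3 days, alone or with X-rays; body weight recorded across 21 days.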
# HeLa [16] = assay: Induction of apoptosis in human HeLa cells assessed as caspase-8 activation at 1 uM using […] as substrate after 12 hrs in presence of 4 Gy X-ray radiation by fluorescence based assay relative to control; type: functional; how it was run: as §4
# [17] = Toxicity in BALB/c mouse xenografted with human HeLa cells assessed as lung damage at 4 mg/kg, iv administered for every 3 days for 21 days and measured after 24 hrs post last dose in presence of 4 Gy X-ray irradiation by H and E staining based light microscopic analysis; type: organism-based; settings: in vivo; how it was run: as §3
# [18] = Toxicity in BALB/c mouse xenografted with human HeLa cells assessed as liver damage by measuring effect on ALT level at 4 mg/kg, iv administered every 3 days for 21 days; type: organism-based; settings: in vivo; how it was run: as §1
# HeLa [19] = assay: Induction of cell cycle arrest in human HeLa cells assessed as accumulation at G2/M phase at 1 uM after 48 hrs by propidium iodide staining based flow cytometric analysis (reference value: 17.7%); type: functional
# HeLa [20] = assay: Induction of mitochondrial dysfunction in human HeLa cells assessed as mitochondrial fission at 1 uM after 24 hrs by DAPI staining based fluorescence microscopic analysis; type: functional, cell-based; how it was run: as §2
structure (smiles),measurement,setting,value
Nc1nc(N)c2nc3c(nc2n1)-c1cccc2cccc-3c12,Activity,HeLa [1],30.2%
same,Activity,[2],Non-Toxic
same,Activity,HeLa [3],Active
same,IC50,Dihydrofolate reductase,0.81 µM
same,Activity,[4],Non-Toxic
same,Activity,[5],Non-Toxic
same,selectivity ratio,[6],2.2
same,Drug uptake,[7],Active
same,Activity,HeLa [8],150%
same,IC50,HeLa [9],2.1 µM
same,inhibition,HeLa [10],Active
same,inhibition,[11],76%
same,inhibition at 1 µM,HeLa [12],81%
same,Activity,[13],Non-Toxic
same,Activity,HeLa [14],Active
same,Activity,[15],Non-Toxic
same,Activity,HeLa [16],129%
same,Activity,[17],Non-Toxic
same,Activity,[18],Non-Toxic
same,Activity,HeLa [19],32.1%
same,Activity,HeLa [20],Active
